These results are taken from ChEMBL document CHEMBL1165965, “Synthesis and structure-activity relationships of 1,2,3,4-tetrahydropyrido[2,3-b]pyrazines as potent and selective inhibitors of the anaplastic lymphoma kinase” (Bioorg Med Chem, 2010).

Molecules are shown by their SMILES. Bounds are passed on as bounds.

Assay [1] concerns the target Mitogen-activated protein kinase kinase kinase 1 (Homo sapiens) (UniProt Q13233). The assay can be described thus: Inhibition of MAP3K1 at 1 uM.
Assay [2] deals with T1, Mitogen-activated protein kinase kinase kinase 15 (Homo sapiens) (UniProt Q6ZN16).
T1 sequence (whole entry): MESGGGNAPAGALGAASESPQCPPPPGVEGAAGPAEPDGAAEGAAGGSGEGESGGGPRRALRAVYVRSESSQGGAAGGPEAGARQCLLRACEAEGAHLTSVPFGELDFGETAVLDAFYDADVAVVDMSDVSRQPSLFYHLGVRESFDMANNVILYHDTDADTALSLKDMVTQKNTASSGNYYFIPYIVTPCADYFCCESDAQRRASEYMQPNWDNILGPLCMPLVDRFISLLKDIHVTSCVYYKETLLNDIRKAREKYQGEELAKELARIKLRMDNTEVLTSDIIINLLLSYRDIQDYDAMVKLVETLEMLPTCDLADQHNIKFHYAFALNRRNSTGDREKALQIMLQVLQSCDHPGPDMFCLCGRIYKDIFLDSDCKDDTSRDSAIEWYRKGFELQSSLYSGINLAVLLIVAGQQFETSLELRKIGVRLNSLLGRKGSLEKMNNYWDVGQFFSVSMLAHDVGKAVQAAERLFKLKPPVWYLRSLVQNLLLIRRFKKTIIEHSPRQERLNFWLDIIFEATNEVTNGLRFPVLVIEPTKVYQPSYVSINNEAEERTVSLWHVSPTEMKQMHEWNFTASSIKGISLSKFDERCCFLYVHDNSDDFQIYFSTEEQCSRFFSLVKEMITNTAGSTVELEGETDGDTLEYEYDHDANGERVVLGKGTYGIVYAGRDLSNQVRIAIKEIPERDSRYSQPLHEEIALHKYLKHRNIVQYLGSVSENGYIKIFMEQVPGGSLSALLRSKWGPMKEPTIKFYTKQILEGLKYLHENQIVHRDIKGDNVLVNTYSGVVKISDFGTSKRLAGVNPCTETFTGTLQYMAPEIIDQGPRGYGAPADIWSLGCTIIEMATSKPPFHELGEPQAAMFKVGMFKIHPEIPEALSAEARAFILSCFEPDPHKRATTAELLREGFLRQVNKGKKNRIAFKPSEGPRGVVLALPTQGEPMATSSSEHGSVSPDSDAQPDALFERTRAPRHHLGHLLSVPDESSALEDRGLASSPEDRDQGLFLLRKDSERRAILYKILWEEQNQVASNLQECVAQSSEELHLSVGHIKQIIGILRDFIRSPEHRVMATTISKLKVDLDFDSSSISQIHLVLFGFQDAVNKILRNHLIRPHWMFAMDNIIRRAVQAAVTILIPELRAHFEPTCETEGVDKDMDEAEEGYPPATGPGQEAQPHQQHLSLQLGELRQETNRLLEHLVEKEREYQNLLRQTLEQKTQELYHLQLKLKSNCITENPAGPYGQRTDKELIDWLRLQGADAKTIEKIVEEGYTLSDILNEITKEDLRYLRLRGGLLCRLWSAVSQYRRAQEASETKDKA
The assay can be described thus: Inhibition of MAP3K15 at 1 uM.

Assay [3] has as its target Misshapen-like kinase 1 (Homo sapiens) (UniProt Q8N4C8). Kind of assay: Inhibition of MINK at 1 uM.
Assay [4] addresses MAP kinase-interacting serine/threonine-protein kinase 1 (Homo sapiens) (UniProt Q9BUB5). Kind of assay: Inhibition of MKNK1 at 1 uM.
For assay [5], the target named is Myosin light chain kinase, smooth muscle (Homo sapiens) (UniProt Q15746). Kind of assay: Inhibition of MLCK at 1 uM.
For assay [6], the target named is Mitogen-activated protein kinase kinase kinase 9 (Homo sapiens) (UniProt P80192). Kind of assay: Inhibition of MLK1 at 1 uM.
Sequence of Mitogen-activated protein kinase kinase kinase 9 (Homo sapiens) (P80192 whole entry, looked up): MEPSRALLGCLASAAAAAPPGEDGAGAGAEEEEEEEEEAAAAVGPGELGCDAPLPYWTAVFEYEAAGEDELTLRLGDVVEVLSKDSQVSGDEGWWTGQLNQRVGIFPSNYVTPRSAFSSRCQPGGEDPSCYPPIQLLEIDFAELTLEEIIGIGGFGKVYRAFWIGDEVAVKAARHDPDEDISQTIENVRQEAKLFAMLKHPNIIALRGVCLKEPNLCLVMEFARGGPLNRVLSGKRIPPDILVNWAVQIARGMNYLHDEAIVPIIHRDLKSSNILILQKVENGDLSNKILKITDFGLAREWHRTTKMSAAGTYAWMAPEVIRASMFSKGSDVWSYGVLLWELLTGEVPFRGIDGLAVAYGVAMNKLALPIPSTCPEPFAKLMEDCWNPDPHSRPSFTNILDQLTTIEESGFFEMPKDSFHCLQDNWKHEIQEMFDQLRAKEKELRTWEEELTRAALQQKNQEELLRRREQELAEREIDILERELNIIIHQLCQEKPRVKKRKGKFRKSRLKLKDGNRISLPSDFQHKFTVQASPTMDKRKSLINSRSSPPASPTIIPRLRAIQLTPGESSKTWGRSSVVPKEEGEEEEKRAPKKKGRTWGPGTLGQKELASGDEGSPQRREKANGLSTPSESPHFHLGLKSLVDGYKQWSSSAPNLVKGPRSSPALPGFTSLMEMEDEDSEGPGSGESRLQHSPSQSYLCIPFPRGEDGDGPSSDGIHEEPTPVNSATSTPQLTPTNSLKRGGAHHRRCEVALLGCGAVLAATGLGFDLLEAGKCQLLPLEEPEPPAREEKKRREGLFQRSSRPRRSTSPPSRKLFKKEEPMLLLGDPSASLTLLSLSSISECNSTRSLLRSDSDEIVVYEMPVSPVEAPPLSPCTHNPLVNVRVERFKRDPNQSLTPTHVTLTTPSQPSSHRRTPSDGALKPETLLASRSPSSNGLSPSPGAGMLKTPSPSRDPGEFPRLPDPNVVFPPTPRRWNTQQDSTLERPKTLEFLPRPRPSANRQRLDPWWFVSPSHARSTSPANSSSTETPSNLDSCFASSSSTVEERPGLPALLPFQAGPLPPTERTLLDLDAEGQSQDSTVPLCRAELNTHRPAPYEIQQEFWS
The target in assay [7] is Serine/threonine-protein kinase MRCK beta (Homo sapiens) (UniProt Q9Y5S2). Kind of assay: Inhibition of MRCKB at 1 uM.
For assay [8], the target named is Platelet-derived growth factor receptor alpha (Homo sapiens) (UniProt P16234). Kind of assay: Inhibition of PDGFRA at 1 uM.
Sequence of Platelet-derived growth factor receptor alpha (Homo sapiens) (P16234 whole entry, canonical isoform): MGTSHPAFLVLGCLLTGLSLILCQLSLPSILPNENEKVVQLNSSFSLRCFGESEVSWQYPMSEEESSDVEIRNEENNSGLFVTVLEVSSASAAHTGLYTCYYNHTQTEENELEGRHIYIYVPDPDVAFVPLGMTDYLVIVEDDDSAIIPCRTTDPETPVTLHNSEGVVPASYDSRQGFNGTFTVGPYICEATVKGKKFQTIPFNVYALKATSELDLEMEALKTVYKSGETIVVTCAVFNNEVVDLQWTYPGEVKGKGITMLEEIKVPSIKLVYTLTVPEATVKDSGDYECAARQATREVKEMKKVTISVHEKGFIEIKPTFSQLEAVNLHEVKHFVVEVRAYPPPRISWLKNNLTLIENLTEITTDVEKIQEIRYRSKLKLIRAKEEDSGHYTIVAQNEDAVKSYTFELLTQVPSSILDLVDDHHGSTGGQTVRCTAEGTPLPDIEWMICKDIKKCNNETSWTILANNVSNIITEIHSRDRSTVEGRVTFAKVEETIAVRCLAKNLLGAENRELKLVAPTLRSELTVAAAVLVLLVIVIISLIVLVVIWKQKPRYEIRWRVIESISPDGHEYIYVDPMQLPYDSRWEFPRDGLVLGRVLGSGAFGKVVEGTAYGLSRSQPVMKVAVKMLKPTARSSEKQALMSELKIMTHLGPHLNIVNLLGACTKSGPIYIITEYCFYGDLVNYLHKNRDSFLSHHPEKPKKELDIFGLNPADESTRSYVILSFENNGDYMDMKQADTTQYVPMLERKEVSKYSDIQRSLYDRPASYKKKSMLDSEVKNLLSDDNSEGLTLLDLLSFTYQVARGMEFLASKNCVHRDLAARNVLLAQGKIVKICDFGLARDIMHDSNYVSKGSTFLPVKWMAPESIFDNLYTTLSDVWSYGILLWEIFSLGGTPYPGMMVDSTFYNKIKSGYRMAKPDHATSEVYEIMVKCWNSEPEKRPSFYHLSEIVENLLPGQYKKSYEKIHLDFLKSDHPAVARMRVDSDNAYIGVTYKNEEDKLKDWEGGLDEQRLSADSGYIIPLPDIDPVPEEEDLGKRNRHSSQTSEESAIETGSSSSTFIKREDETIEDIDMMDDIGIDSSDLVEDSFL
The test system of assay [9] is Phosphatidylinositol 4,5-bisphosphate 3-kinase catalytic subunit alpha isoform (Homo sapiens), P42336 [M1043I]. The assay can be described thus: Inhibition of PIK3CA M1043I mutant at 1 uM.
Assay [10] has as its target Serine/threonine-protein kinase pim-1 (Homo sapiens) (UniProt P11309). Kind of assay: Inhibition of PIM1 at 1 uM.
The target in assay [11] is T2, Uncharacterized serine/threonine-protein kinase SBK3 (Homo sapiens) (UniProt P0C264).
T2 sequence (whole entry): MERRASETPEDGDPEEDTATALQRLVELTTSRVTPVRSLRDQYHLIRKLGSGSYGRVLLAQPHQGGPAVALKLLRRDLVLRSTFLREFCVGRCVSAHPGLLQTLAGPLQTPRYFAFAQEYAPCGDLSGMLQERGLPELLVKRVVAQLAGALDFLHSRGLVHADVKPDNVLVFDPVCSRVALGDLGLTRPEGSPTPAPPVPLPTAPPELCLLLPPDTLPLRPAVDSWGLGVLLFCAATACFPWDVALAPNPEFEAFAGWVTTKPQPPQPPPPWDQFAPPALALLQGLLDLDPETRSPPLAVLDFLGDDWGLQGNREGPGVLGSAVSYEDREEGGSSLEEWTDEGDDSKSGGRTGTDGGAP
The assay can be described thus: Inhibition of SgK110 at 1 uM.

Assay [12] has as its target Activin receptor type-2A (Homo sapiens) (UniProt P27037). Kind of assay: Inhibition of ACVR2A at 1 uM. The gist of the method:
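Ambit KINOMEscan screen at a single concentration across a 250–400 kinase panel, recorded as percent inhibition. Selectivity was expressed as S(90), the fraction of kinases inhibited >90%.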

The target in assay [13] is T3, Cyclin-dependent kinase-like 2 (Homo sapiens) (UniProt Q92772).
T3 sequence (whole entry): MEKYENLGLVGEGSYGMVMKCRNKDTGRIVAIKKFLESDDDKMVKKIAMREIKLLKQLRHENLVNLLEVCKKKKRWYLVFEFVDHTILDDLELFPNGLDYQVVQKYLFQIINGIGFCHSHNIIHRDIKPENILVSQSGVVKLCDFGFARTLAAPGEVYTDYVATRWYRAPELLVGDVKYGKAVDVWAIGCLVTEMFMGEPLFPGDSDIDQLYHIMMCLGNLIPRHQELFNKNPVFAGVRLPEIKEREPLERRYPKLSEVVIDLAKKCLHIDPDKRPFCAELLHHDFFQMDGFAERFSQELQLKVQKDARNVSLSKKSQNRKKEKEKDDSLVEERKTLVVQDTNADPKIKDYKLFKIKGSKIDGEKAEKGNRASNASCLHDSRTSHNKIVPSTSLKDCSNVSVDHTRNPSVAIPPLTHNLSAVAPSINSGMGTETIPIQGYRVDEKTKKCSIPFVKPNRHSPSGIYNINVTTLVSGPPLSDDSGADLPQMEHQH
The assay can be described thus: Inhibition of CDKL2 at 1 uM.

In assay [14] the target is Receptor tyrosine-protein kinase erbB-2 (Homo sapiens) (UniProt P04626). Kind of assay: Inhibition of ERBB2 at 1 uM. The gist of the method:
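Single-concentration screen using Ambit Bioscience KINOMEscan technology across a panel of 250–400 kinases. Per-kinase inhibition from this screen was summarized as S(90), the fraction of kinases inhibited by more than 90%.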

Sequence of Receptor tyrosine-protein kinase erbB-2 (Homo sapiens) (P04626 whole entry): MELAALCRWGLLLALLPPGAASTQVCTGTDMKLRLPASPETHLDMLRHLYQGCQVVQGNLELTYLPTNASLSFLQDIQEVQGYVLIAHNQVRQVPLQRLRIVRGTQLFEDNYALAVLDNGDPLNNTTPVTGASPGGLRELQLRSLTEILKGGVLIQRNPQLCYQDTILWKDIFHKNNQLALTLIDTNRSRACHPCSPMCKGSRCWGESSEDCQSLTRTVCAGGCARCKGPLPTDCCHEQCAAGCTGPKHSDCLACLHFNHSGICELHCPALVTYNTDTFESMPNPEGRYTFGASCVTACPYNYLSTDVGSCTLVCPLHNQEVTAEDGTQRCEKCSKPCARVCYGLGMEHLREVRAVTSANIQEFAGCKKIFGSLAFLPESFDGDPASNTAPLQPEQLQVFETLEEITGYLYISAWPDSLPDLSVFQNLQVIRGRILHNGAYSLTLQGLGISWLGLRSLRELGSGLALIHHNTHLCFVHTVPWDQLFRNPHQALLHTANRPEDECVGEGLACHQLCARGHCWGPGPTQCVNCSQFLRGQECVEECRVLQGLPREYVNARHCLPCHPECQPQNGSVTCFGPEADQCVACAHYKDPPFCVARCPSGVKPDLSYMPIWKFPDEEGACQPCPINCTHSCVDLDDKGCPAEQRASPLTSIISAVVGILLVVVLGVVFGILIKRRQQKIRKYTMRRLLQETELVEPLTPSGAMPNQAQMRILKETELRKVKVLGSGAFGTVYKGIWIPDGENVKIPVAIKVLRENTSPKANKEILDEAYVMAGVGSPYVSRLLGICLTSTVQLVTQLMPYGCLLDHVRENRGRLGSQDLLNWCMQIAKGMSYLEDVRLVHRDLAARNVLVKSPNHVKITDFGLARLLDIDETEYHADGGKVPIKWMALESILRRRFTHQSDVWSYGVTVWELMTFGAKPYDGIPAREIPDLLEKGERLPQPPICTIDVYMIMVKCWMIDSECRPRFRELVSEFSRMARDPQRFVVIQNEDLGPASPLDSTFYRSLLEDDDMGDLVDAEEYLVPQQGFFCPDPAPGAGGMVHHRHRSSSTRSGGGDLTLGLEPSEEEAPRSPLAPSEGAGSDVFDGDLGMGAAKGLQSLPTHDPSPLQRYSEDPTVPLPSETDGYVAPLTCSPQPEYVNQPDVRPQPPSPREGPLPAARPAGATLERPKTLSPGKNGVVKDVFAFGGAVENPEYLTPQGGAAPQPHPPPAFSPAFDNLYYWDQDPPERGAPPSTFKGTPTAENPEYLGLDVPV
Sequence of Activin receptor type-2A (Homo sapiens) (P27037 whole entry): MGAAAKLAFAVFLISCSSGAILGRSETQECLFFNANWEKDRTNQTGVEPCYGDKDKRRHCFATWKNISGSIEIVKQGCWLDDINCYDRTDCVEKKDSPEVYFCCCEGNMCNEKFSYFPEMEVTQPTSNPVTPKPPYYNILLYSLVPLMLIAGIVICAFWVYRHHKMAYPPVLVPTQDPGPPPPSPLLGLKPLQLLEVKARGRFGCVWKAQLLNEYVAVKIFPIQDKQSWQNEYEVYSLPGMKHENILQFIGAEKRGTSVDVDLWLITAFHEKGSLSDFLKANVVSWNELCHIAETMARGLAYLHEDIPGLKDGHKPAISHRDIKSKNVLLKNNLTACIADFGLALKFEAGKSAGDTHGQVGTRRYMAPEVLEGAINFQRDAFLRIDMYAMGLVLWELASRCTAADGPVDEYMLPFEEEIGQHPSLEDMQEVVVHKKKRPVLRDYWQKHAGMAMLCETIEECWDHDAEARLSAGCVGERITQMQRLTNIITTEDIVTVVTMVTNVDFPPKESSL
Sequence of MAP kinase-interacting serine/threonine-protein kinase 1 (Homo sapiens) (Q9BUB5 whole entry, looked up): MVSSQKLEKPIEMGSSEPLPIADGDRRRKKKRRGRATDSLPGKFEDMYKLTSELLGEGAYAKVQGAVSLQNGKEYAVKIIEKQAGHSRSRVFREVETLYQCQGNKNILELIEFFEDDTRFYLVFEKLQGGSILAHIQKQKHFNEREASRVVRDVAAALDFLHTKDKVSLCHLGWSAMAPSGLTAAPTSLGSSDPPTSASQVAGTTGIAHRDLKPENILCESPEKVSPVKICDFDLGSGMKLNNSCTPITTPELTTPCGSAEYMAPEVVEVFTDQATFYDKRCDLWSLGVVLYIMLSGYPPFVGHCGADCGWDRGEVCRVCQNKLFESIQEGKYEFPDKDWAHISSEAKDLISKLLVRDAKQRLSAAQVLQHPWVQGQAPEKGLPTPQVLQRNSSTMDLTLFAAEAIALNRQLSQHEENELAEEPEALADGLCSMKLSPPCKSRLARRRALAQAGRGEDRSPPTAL
Sequence of Serine/threonine-protein kinase pim-1 (Homo sapiens) (P11309 whole entry, looked up): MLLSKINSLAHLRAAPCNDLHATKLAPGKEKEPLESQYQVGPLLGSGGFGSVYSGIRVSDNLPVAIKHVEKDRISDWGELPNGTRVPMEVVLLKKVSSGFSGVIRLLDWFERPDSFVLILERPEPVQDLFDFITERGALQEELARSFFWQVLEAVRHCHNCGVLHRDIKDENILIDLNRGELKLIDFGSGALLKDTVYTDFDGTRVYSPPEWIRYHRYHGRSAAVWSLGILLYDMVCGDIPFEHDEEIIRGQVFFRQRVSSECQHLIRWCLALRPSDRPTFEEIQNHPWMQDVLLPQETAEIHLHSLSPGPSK

For the compound `FC(F)(F)c1ccc(Cl)cc1CN1CCNc2ncc(-c3ccnc(N4CCNCC4)c3)cc21`, the inhibition in assay [1], in assay [2], in assay [3], in assay [4], in assay [5] and in assay [6] was < 50% in each case. Further, the inhibition in assay [7] is < 50%; in assay [8], < 50%; in [9], < 50%; in assay [10], < 50%; in assay [11], 96%; in [12], < 50%. Further, the inhibition in [13] and in assay [14] was < 50% in each case.
Take `CN1CCN(c2ccc(-c3cnc4c(c3)N(Cc3cc(F)ccc3F)CCN4)cn2)CC1`: the inhibition in [1], in assay [2], in assay [3], in [4], in [5] and in [6] was < 50% throughout. Moreover, the inhibition in [7], in assay [8], in assay [9], in [10], in [11] and in assay [12] was < 50% each time. Besides, the inhibition in [13] and in assay [14] was < 50% throughout.
As to `CN1CCN(c2ccc(-c3cnc4c(c3)N(Cc3cc(Cl)ccc3Cl)CCN4)cn2)CC1`, the inhibition in [1], in assay [2], in assay [3], in assay [4], in assay [5] and in assay [6] was < 50% each time. Also, the inhibition in assay [7], in assay [8], in assay [9], in [10], in assay [11] and in assay [12] was < 50% throughout. In addition, the inhibition in [13] and in [14] was < 50% each time.
Regarding `O=C(O)c1ccc(-c2cnc3c(c2)N(Cc2cc(Cl)ccc2C(F)(F)F)CCN3)cc1`, the inhibition in assay [6], in [7], in assay [8], in assay [10], in assay [12] and in [14] was < 50% throughout.
Regarding `CN1CCN(c2ccc(-c3cnc4c(c3)N(Cc3cc(Cl)ccc3C(F)(F)F)CCN4)cn2)CC1`, the inhibition in assay [1], in assay [2], in assay [3], in assay [4], in assay [5] and in assay [6] was < 50% in each case. Also, the inhibition in assay [7], in assay [8], in [9], in assay [10], in assay [11] and in assay [12] was < 50% each time. For the same compound, the inhibition in assay [13] and in assay [14] was < 50% each time.
Turning to `COC1CCN(C(=O)c2ccc(-c3cnc4c(c3)N(Cc3cc(Cl)ccc3C(F)(F)F)CCN4)cc2)CC1`, the inhibition in [6], in [7], in [8], in assay [10], in assay [12] and in [14] was < 50% each time.
As for `O=C(c1ccc(-c2cnc3c(c2)N(Cc2cc(Cl)ccc2C(F)(F)F)CCN3)cc1)N1CCC(N2CCCC2)CC1`, the inhibition in assay [7], in assay [8], in assay [10], in assay [12] and in assay [14] was < 50% throughout.
As for `CN1CCN(c2ccc(-c3cnc4c(c3)N(Cc3c(F)ccc(F)c3Cl)CCN4)cn2)CC1`, the inhibition in assay [1] was < 50%; in [2], < 50%; in assay [3] it was 96%; in [4] it was < 50%; in assay [5], < 50%; in assay [6], < 50%. Besides, the inhibition in [7], in [8], in assay [9], in [10], in assay [11] and in assay [12] was < 50% throughout. The inhibition in [13] and in [14] was < 50% in each case.
Turning to `O=C(c1ccc(-c2cnc3c(c2)N(Cc2cc(Cl)ccc2C(F)(F)F)CCN3)cc1)N1CCCCC1`, the inhibition in [6], in assay [7], in [8], in assay [10], in assay [12] and in [14] was < 50% each time.
On to `CC(=O)N1CCN(c2cc(-c3cnc4c(c3)N(Cc3cc(Cl)ccc3C(F)(F)F)CCN4)ccn2)CC1`, for which the inhibition in [1], in assay [2], in assay [3], in assay [4], in assay [5] and in assay [6] was < 50% throughout. In addition, the inhibition in assay [7] was < 50%; in assay [8], < 50%; in assay [9] it was < 50%; in assay [10], < 50%; in assay [11] it was 71%; in assay [12], < 50%. In addition, the inhibition in assay [13] and in [14] was < 50% throughout.

In general, inhibition refers to the change of the read-out against control, counted positive when it falls. The low end stands for a weak effect, the high end for a strong effect.
